Measurements as given in ChEMBL document CHEMBL2321703, “Identification of novel D-amino acid oxidase inhibitors by in silico screening and their functional characterization in vitro” (J Med Chem, 2013).
The source made the active and inactive calls. The rule behind the calls is not given here.

How the values were obtained:
D-amino-acid oxidase [1] = molecular target: T1, D-amino-acid oxidase (Homo sapiens, UniProt P14920); test: Inhibition of human recombinant N-terminal His-tagged DAO expressed in Escherichia coli BL21(DE3) using D-serine as substrate by colorimetric assay
D-amino-acid oxidase [2] = molecular target: D-amino-acid oxidase (Homo sapiens, UniProt P14920, Y224A); test: (§1) Inhibition of human recombinant N-terminal His-tagged DAO Y224A mutant expressed in Escherichia coli BL21(DE3) using D-alanine as substrate after 10 mins by Lineweaver-Burk plot analysis
Chain of D-amino-acid oxidase (Homo sapiens, UniProt P14920, Y224A) (P14920 whole entry Y224A): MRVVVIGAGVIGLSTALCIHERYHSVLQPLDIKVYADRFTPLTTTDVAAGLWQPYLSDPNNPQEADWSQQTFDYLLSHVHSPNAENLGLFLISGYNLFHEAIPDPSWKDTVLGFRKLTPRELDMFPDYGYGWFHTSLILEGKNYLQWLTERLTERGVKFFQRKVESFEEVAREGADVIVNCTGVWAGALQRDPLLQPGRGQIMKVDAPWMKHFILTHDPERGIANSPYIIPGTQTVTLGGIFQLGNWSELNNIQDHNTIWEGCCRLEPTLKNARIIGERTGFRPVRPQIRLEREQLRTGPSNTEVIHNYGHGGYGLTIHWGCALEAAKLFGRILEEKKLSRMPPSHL

[3] = test system: D-amino-acid oxidase (Homo sapiens), P14920 [Y224A]; test: as §1
Chain of D-amino-acid oxidase (Homo sapiens), P14920 [Y224A] (P14920 whole entry Y224A): as above

D-amino-acid oxidase [4] = molecular target: T1, D-amino-acid oxidase; test: Competitive inhibition of human recombinant N-terminal His-tagged DAO expressed in Escherichia coli BL21(DE3) using D-alanine as substrate by Lineweaver-Burk plot analysis
In short: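 Purified N-terminal His-tagged human DAO from E. coli BL21(DE3)pLysS. Colorimetric 2-oxo acid assay in air-saturated 40 mM sodium pyrophosphate pH 8.3 with catalase, 60 μM FAD and 0.5–40 mM D-Ala, 37 °C for 10 min. Stopped with TCA, derivatized with 2,4-dinitrophenylhydrazine, read at A445. Lineweaver–Burk plots; Ki confirmed by slope replot against inhibitor concentration. Three independent experiments.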
Target sequence in this assay (P14920 whole entry, looked up): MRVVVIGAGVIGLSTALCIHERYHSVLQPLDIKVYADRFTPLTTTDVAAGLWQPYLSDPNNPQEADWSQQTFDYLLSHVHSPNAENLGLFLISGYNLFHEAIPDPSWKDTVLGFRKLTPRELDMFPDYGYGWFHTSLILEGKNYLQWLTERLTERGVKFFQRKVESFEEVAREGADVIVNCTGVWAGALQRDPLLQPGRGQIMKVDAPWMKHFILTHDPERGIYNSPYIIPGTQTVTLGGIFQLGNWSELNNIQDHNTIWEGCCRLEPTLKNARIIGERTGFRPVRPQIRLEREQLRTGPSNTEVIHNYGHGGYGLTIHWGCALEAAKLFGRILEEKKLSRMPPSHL

[5] = test system: D-amino-acid oxidase (Homo sapiens), P14920 [Y224F]; test: (§2) Inhibition of human recombinant N-terminal His-tagged DAO Y224F mutant expressed in Escherichia coli BL21(DE3) using D-alanine as substrate after 10 mins by Lineweaver-Burk plot analysis
Chain of D-amino-acid oxidase (Homo sapiens), P14920 [Y224F] (P14920 whole entry Y224F): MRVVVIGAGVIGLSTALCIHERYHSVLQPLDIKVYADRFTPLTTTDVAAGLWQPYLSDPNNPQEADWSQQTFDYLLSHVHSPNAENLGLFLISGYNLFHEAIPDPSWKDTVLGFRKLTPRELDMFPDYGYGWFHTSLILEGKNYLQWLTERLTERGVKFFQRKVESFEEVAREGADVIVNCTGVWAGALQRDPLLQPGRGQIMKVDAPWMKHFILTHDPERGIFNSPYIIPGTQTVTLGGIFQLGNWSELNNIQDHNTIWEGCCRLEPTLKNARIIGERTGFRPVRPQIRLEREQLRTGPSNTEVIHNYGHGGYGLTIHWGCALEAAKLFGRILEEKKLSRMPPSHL

D-amino-acid oxidase [6] = molecular target: D-amino-acid oxidase (Homo sapiens, UniProt P14920, Y224F); test: as §2
Chain of D-amino-acid oxidase (Homo sapiens, UniProt P14920, Y224F) (P14920 whole entry Y224F): as above

[7] = molecular target: T2, D-aspartate oxidase (Homo sapiens) (UniProt Q99489); test: (§3) Inhibition of human recombinant N-terminal His-tagged DDO expressed in Escherichia coli BL21(DE3) using D-aspartate as substrate by colorimetric assay
T2 sequence (whole entry): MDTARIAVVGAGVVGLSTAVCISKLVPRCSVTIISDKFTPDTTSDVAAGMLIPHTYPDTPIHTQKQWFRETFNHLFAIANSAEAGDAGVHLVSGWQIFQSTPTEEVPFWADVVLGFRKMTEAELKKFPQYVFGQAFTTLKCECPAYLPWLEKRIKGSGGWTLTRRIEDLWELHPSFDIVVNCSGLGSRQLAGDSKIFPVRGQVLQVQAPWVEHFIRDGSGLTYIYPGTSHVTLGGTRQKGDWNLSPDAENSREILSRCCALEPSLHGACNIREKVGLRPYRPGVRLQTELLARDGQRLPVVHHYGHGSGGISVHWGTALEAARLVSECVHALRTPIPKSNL
In short: (§4)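 Purified enzyme (0.23–4.2 μg) with 10 mM D-Asp in air-saturated 40 mM sodium pyrophosphate pH 8.3, 23 U catalase, 60 μM FAD; 37 °C, 10 min; trichloroacetic acid stop; 2-oxo acid measured as 2,4-dinitrophenylhydrazone at A445.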

D-aspartate oxidase = molecular target: T3, D-aspartate oxidase (Homo sapiens, UniProt Q99489); test: as §3; in short: as §4
T3 sequence (Q99489 whole entry): T2 sequence (whole entry)

HEK293/NEO [8] = test: Effect on L-alanine level in G418-resistant HEK293/NEO cells at 17 uM by HPLC analysis relative to vehicle-treated control; format: functional, cell-based; settings: Homo sapiens
In short: (§5)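 293/NEO (empty-vector, G418-selected) or 293.HA-hDAO-24 (stable N-terminal HA-tagged human DAO) cells, 1 × 10^6 seeded, maintained in DMEM/10% FBS/800 μg/mL G418; next day fresh medium, compound or vehicle (5% DMSO solution) for 30 min, then 17 mM D-Ala for 24 h. Methanol extraction; D-/L-Ala by OPA/NAC derivatization HPLC with fluorescence; mean ± SD of three assays; Dunnett test vs vehicle.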

D-amino-acid oxidase [9] = molecular target: T1, D-amino-acid oxidase; test: Binding affinity to human recombinant N-terminal His-tagged DAO expressed in Escherichia coli BL21(DE3) at 200 uM after 2 to 30 mins by absorption spectra analysis
Target sequence in this assay (P14920 whole entry, looked up): as the sequence (P14920 whole entry, looked up) above

HEK293/NEO [10] = test: Effect on L-alanine level in G418-resistant HEK293/NEO cells at 83 uM by HPLC analysis relative to vehicle-treated control; format: functional, cell-based; settings: Homo sapiens; in short: as §5
HEK293 [11] = test: Effect on L-alanine level in G418-resistant HEK293 cells at 83 uM by HPLC analysis relative to vehicle-treated control; format: functional, cell-based; settings: Homo sapiens; in short: as §5
D-amino-acid oxidase [12] = molecular target: T1, D-amino-acid oxidase; test: Inhibition of human recombinant N-terminal His-tagged DAO expressed in Escherichia coli BL21(DE3) using D-alanine as substrate by colorimetric assay
[13] = molecular target: T4, Serine racemase (Homo sapiens) (UniProt Q9GZT4); test: (§6) Inhibition of human recombinant N-terminal His-tagged serine racemase expressed in Escherichia coli BL21(DE3) using L-serine as substrate after 10 mins by fluorescence assay
T4 sequence (whole entry): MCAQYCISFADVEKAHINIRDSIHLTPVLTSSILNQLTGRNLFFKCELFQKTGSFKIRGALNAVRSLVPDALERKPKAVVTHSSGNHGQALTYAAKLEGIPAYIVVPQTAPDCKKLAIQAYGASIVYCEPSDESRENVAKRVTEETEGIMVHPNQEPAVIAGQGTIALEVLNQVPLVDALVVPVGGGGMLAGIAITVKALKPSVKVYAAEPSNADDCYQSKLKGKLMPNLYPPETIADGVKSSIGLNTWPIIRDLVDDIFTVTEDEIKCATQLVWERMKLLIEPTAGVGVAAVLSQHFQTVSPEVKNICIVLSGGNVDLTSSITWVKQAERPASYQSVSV
In short: (§7)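 Purified enzyme (30 μg) in 40 mM Tris-HCl pH 8.0, 60 μM pyridoxal phosphate, 1 mM MgCl2, ATP, 1 mM dithiothreitol, 10 mM L-Ser, with compound; 37 °C, 10 min; methanol stop. D-Ser quantified by OPA/Boc-L-cysteine derivatization and reversed-phase HPLC fluorescence (ex 344, em 443 nm).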

Serine racemase = molecular target: T5, Serine racemase (Homo sapiens, UniProt Q9GZT4); test: as §6; in short: as §7
T5 sequence (Q9GZT4 whole entry): T4 sequence (whole entry)

D-amino-acid oxidase [14] = molecular target: T1, D-amino-acid oxidase; test: Inhibition of human recombinant DAO expressed in G418-resistant HEK293/NEO cells assessed as effect on D-alanine level at 83 uM incubated for 30 mins prior to D-alanine addition measured after 24 hrs by HPLC analysis relative to vehicle-treated control; format: cell-based
In short: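 HEK293 cells stably carrying HA-tagged human DAO (clone 293.HA-hDAO-24) or empty vector (293/NEO), seeded at 1 × 10^6. Next day, fresh medium and 83 μM compound or vehicle (5% DMSO solution) for 30 min, then 17 mM D-Ala for 24 h. Cells methanol-extracted; D-/L-Ala by OPA/NAC-derivatized HPLC. Three independent assays, Dunnett test vs vehicle.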
Target sequence in this assay (P14920 whole entry, looked up): as the sequence (P14920 whole entry, looked up) above

D-amino-acid oxidase [15] = molecular target: T1, D-amino-acid oxidase; settings: HEK293, 83 uM
Target sequence in this assay (P14920 whole entry, looked up): as the sequence (P14920 whole entry, looked up) above

HEK293 [16] = test: Effect on L-alanine level in G418-resistant HEK293 cells at 17 uM by HPLC analysis relative to vehicle-treated control; format: functional, cell-based; settings: Homo sapiens; in short: as §5
D-amino-acid oxidase [17] = molecular target: T1, D-amino-acid oxidase; test: Inhibition of human recombinant N-terminal His-tagged DAO expressed in Escherichia coli BL21(DE3) using D-alanine as substrate by Lineweaver-Burk plot analysis
Target sequence in this assay (P14920 whole entry): as the sequence (P14920 whole entry, looked up) above

IC50 (D-amino-acid oxidase [1])	inhibition [7]	IC50 (D-aspartate oxidase)	IC50 (D-amino-acid oxidase [12])	inhibition (D-amino-acid oxidase [12])	inhibition [13]	IC50 (Serine racemase)	SMILES	also measured
> 10000 µM							Nc1ccc(-c2nnc(O)o2)cc1	
0.44 µM	Dose-dependent effect	7580 µM	0.943 µM	Dose-dependent effect	Dose-dependent effect	> 10000 µM	O=c1oc2ccccc2cc1O [3-HYDROXYCOUMARIN]	Ki (D-amino-acid oxidase [2]): 3.69 µM; inhibition [3]: Dose-dependent effect; inhibition (D-amino-acid oxidase [4]): Active; inhibition [5]: Dose-dependent effect; Ki (D-amino-acid oxidase [6]): 0.265 µM; Activity (HEK293/NEO [8]): inactive; Activity (D-amino-acid oxidase [9]): Active; inhibition (D-amino-acid oxidase [1]): Dose-dependent effect; Activity (HEK293/NEO [10]): inactive; Activity (HEK293 [11]): inactive; inhibition (D-amino-acid oxidase [14]): inactive; inhibition (D-amino-acid oxidase [15]): Active; Activity (HEK293 [16]): inactive; Ki (D-amino-acid oxidase [17]): 0.156 µM
900 µM	Dose-dependent effect	> 10000 µM	1450 µM	Dose-dependent effect	Dose-dependent effect	5010 µM	O=C(O)c1cc2c(s1)CCCC2	
> 1000 µM							O=C(O)C1=CN2CCN=C2C=C1	
> 2500 µM							O=C(O)c1ccc[n+]([O-])c1 [OXINIACIC ACID]	
357 µM		> 10000 µM	598 µM			> 10000 µM	C/C=C/C(=O)O [CROTONIC ACID]	inhibition (D-amino-acid oxidase [1]): Dose-dependent effect
	Dose-dependent effect				Dose-dependent effect		O=C(O)[C@@H](O)[C@@H](O)C(=O)O	
> 100 µM							O=C(O)c1cc2c([nH]1)CCCC2	
> 500 µM							Oc1cc(-c2ccccc2)no1	
199 µM	Dose-dependent effect	> 5000 µM	298 µM	Dose-dependent effect	Dose-dependent effect	> 5000 µM	Cc1ccccc1-c1nnc(O)o1	inhibition (D-amino-acid oxidase [1]): Dose-dependent effect
253 µM	Dose-dependent effect	> 10000 µM	365 µM	Dose-dependent effect	Dose-dependent effect	> 10000 µM	O=c1[nH]nc(-c2ccccc2)o1	
1830 µM	Dose-dependent effect	> 10000 µM	3720 µM	Dose-dependent effect	Dose-dependent effect	5160 µM	CCCc1cc(C(=O)O)sc1C	
